Two compounds from ChEMBL document CHEMBL1140334, “Synthesis and structure-activity relationships of pyrazine-pyridine biheteroaryls as novel, potent, and selective vascular endothelial growth factor receptor-2 inhibitors” (J Med Chem, 2005) can be followed below.

The structures appear in SMILES notation.

A word on the IC50: it is the point on the concentration scale where inhibition reaches its midpoint.

For one assay, the system named is MRC5. The assay is described as follows: Concentration required to inhibit proliferation of human MRC5 fibroblast cell growth.
The next assay has as its target Insulin receptor (Homo sapiens, UniProt P06213). Put plainly: Inhibition of insulin Receptor kinase. The method in brief: (§1)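 Radiometric kinase assay. Conditions varied slightly per kinase. Stopped with PBS/100 mM EDTA, read by scintillation counting. IC50 by linear regression of % inhibition, mean of at least two determinations.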
Assay [1] is described as follows: Inhibition of protein kinase A. A digest of the protocol:
as §1

For another assay, the target named is Casein kinase I. The assay is described as follows: Inhibition of casein kinase 1. Type of assay: protein assay.
A further assay has as its target Casein kinase II (Homo sapiens, UniProt P19784+P67870+P68400). Put plainly: Inhibition of casein kinase 2. Type of assay: protein-complex assay. A digest of the protocol: as §1
Assay [2] concerns the target T1, Vascular endothelial growth factor receptor 2 (Homo sapiens, UniProt P35968). Put plainly: Inhibition of vascular endothelial growth factor receptor 2. A digest of the protocol: as §1
Assay [3] is described as follows: Inhibition of platelet-derived growth factor receptor. The method in brief: as §1
Assay [4] concerns the target T1, Vascular endothelial growth factor receptor 2. Put plainly: Inhibitory concentration (experimental) against vascular endothelial growth factor receptor 2. The method in brief:
as §1

Assay [5] concerns the target Glycogen synthase kinase-3 (Homo sapiens, UniProt P49840+P49841). Put plainly: Inhibition of glycogen synthase kinase-3. Type of assay: protein assay. The method in brief: as §1
In assay [6] the target is Mitogen-activated protein kinase 1 (Homo sapiens, UniProt P28482). The assay is described as follows: Inhibition of mitogen-activated protein kinase. The method in brief: as §1
Sequence of Mitogen-activated protein kinase 1 (P28482 whole entry): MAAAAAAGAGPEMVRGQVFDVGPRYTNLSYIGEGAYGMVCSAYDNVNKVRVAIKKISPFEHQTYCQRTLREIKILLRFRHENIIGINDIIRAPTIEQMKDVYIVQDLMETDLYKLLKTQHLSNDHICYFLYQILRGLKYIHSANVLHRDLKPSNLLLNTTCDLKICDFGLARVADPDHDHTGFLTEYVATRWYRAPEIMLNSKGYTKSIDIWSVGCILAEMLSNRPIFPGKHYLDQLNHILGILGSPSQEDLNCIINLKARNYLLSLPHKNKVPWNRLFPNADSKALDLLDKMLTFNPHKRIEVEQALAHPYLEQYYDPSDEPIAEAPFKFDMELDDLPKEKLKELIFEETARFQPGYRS
The subject of a further assay is HASMC. Put plainly: Concentration required to inhibit proliferation of HASMC. To be noted: Homo sapiens.
Assay [7] relates to HUVEC. Put plainly: Concentration required to inhibit proliferation of HUVEC. To be noted: Homo sapiens.
Assay [8] relates to A-375. Put plainly: Concentration required to inhibit proliferation of A375 human amelanotic melanoma cell growth.
For a further assay, the system named is HCT-116. Put plainly: Concentration required to inhibit proliferation of human HCT116 colon cancer cell growth.
A further assay has as its system HeLa. The assay is described as follows: Concentration required to inhibit proliferation of HeLa cell growth. To be noted: Homo sapiens.
In assay [9] the test system is HUVEC. Put plainly: Concentration inhibiting VEGF stimulated (2 ng/well) HUVE cell proliferation. Particulars: Homo sapiens.
Assay [10] in a line: Inhibition of protein kinase C gamma. A digest of the protocol: as §1
Assay [11] addresses Cyclin-dependent kinase 4/cyclin D1 (Homo sapiens, UniProt P11802). The assay is described as follows: Inhibition of cyclin dependent kinase 4-cyclinD1. Type of assay: protein-complex assay. A digest of the protocol:
as §1

Assay [12] has as its system A-375. Put plainly: The antitumor activity shown by the compound against A375 human melanoma xenografts growing in nude mice (10 mg/kg, i.p.) in terms of mean day of survival. Type of assay: functional, Mus musculus. The method in brief:
(§2)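 Female nude mice carried subcutaneous flank implants of 1 mm3 A375 fragments and were pair-matched on day 1 at tumors of 62-126 mg. Dosing was i.p. once daily for 30 days, in 1.5% Pluronic F108 vehicle; the study ended at day 60. Tumor weight was taken as (w2l)/2. Mice were euthanized at 2.0 g, and MDS was derived from calculated time to endpoint.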
On the technique in general: A xenograft is tissue or cells of one species grown in another, often human tumour cells in immunodeficient mice.

The test system of assay [13] is A-375. The assay is described as follows: The antitumor activity shown by the compound against A375 human melanoma xenografts growing in nude mice (75 mg/kg, i.p.) in terms of mean day of survival. Type of assay: functional, Mus musculus. The method in brief:
as §2

The target in a further assay is CaM kinase II (Homo sapiens, UniProt Q13557+Q13555+Q13554+Q9UQM7). Put plainly: Inhibition of calcium/calmodulin-dependent protein kinase type II. Type of assay: protein assay.
In assay [14] the target is Protein kinase C beta type (Homo sapiens, UniProt P05771). The assay is described as follows: Inhibition of protein kinase C beta activity. A digest of the protocol: as §1
Assay [15] is described as follows: Inhibition of cyclin-dependent kinase 1 activity. The method in brief: as §1

T1 sequence (P35968 whole entry): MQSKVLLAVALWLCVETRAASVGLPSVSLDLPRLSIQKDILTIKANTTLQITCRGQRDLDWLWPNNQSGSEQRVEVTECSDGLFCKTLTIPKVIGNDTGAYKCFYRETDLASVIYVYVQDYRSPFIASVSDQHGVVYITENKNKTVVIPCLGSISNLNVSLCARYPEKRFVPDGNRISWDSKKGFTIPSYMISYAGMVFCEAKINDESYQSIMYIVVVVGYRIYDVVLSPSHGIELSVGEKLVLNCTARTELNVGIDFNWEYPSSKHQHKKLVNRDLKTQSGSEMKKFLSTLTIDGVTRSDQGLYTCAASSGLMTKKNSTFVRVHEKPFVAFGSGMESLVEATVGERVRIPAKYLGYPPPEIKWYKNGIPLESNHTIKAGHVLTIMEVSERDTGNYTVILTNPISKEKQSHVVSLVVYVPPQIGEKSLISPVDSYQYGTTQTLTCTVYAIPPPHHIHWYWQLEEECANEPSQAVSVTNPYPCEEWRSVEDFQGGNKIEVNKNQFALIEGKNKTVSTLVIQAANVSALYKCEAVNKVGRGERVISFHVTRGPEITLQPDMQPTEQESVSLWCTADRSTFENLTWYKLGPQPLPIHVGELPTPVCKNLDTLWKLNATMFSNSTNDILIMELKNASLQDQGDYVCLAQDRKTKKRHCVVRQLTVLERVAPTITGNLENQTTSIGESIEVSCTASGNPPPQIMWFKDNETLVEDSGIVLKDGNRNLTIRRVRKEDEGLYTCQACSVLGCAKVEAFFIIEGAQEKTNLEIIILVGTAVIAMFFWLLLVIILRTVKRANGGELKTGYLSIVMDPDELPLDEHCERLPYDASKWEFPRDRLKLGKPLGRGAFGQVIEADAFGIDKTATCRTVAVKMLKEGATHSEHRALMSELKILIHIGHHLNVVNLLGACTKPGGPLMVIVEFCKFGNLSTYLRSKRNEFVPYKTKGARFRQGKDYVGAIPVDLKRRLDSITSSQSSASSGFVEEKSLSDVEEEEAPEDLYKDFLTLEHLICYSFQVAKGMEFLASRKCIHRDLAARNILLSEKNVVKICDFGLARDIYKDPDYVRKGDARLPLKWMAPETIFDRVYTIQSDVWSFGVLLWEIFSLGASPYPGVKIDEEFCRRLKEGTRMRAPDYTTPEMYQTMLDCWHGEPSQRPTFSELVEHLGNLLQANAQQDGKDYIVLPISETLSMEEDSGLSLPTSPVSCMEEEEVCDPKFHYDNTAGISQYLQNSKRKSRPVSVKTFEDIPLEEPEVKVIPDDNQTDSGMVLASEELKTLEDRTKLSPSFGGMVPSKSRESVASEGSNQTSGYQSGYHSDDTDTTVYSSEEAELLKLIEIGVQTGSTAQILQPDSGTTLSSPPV
Sequence of Casein kinase II (P67870 whole entry): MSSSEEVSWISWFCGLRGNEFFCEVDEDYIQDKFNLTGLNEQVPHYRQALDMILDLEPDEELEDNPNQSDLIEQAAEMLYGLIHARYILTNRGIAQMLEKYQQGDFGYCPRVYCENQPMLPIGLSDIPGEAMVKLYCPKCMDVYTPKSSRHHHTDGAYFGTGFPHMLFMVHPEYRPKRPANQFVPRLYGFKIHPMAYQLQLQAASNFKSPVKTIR
Sequence of Casein kinase II (P68400 whole entry): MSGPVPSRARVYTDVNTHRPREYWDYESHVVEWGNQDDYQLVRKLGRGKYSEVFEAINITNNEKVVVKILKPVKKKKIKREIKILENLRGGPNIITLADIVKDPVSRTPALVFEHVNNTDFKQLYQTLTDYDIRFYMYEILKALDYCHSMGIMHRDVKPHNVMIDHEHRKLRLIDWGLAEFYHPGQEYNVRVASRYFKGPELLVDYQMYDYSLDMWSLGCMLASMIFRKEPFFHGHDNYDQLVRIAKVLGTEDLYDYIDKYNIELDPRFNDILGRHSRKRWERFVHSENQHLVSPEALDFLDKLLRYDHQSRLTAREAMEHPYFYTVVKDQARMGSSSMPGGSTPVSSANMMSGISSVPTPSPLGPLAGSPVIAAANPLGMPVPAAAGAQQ
Sequence of Casein kinase II (P19784 whole entry): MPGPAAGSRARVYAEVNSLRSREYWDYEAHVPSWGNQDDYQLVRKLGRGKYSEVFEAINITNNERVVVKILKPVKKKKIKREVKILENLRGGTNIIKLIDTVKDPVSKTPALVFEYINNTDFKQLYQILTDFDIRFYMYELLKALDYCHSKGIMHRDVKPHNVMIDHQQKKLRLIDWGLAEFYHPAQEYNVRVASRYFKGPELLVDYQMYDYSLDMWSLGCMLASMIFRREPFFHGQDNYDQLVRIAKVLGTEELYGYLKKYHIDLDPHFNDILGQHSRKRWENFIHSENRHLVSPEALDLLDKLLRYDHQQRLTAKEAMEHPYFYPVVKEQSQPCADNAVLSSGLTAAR
Sequence of Insulin receptor (P06213 28-758 limits assumed): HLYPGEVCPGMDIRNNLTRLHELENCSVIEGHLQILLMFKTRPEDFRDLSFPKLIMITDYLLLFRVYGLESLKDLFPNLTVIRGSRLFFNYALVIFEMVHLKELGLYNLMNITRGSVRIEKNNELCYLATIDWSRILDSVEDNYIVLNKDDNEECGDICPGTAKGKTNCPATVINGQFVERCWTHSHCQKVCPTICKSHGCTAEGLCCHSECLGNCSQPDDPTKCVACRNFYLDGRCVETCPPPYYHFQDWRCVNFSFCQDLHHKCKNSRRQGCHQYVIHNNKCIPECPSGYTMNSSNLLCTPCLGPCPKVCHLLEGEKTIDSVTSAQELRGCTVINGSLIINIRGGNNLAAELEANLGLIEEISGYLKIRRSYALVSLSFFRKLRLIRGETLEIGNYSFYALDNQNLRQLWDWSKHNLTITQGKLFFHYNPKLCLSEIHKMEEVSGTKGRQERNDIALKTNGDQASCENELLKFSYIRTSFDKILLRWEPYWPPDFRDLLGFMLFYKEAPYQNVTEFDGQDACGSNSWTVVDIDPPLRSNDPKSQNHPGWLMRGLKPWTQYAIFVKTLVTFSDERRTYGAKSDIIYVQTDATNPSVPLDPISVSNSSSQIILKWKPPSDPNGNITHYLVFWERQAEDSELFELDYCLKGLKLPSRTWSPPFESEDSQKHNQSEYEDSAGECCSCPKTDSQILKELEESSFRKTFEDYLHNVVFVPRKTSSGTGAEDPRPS
Sequence of Insulin receptor (P06213 763-1382 limits assumed): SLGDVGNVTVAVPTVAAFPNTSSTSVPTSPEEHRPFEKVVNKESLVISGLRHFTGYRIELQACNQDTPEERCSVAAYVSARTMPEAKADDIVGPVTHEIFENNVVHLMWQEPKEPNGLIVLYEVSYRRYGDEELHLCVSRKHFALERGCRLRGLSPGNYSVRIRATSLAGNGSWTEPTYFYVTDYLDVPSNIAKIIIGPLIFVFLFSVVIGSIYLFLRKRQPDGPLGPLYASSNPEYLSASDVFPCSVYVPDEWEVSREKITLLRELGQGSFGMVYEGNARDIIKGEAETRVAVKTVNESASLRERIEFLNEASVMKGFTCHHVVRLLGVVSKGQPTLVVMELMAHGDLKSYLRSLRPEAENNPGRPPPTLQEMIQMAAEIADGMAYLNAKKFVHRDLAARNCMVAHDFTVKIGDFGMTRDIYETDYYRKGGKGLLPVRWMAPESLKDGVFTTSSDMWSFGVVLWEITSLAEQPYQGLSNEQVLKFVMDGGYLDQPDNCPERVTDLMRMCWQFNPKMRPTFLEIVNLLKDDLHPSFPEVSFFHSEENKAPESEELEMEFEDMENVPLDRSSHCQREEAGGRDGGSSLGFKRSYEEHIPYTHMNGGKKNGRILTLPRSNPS
Sequence of Cyclin-dependent kinase 4/cyclin D1 (P11802 whole entry): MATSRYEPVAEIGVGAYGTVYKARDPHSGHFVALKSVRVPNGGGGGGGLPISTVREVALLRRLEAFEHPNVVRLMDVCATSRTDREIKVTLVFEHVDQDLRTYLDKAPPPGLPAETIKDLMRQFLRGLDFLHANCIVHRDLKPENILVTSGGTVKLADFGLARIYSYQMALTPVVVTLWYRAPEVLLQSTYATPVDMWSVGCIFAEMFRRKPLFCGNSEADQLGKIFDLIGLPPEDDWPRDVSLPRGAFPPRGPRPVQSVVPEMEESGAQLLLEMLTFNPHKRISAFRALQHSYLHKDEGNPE
Sequence of Cyclin-dependent kinase 4/cyclin D1 (P24385 whole entry, further chain): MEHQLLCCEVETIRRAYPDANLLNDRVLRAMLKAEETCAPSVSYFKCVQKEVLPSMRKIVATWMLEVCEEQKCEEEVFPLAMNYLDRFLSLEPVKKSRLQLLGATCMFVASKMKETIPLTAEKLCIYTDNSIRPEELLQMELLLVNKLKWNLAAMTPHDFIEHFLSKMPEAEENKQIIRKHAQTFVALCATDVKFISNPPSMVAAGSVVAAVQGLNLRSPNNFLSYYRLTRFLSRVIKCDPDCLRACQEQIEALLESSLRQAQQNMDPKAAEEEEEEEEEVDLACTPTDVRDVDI

As for `Clc1cccc(Nc2cncc(-c3cncc(NCCCc4cccnc4)c3)n2)c1`, the IC50 in the assay with MRC5 is 3.38 µM; against Insulin receptor, greater than 10 µM; in assay [1], greater than 10 µM; on Casein kinase I it was greater than 10 µM; against Casein kinase II, greater than 10 µM; in [2] it was 0.076 µM. The IC50 was 0.876 µM in [3]; 0.0759 µM in [4]; 0.318 µM in assay [5]; greater than 10 µM in assay [6]; 6.15 µM in the assay on HASMC; 1.67 µM with HUVEC [7]. For the same compound, the half-inhibitory concentration (IC50) in the assay on A-375 [8] was found to be 2.96 µM; in the assay on HCT-116, 5.05 µM; in the assay on HeLa, 3.06 µM; in the assay on HUVEC [9], 0.086 µM.
On to `CN(C)CCNc1cncc(-c2cncc(Nc3cccc(Cl)c3)n2)c1`, for which the IC50 was 2.91 µM in the assay with MRC5; 3.96 µM in assay [10]; greater than 10 µM against Insulin receptor; greater than 10 µM in assay [1]; greater than 10 µM in assay [11]; greater than 10 µM against Casein kinase I. Moreover, the IC50 on Casein kinase II is greater than 10 µM; in assay [2], 0.105 µM; in assay [3], greater than 10 µM; in [4], 0.105 µM; in assay [5] it was greater than 10 µM; on CaM kinase II, greater than 10 µM. Further, the IC50 in [6] was greater than 10 µM; in the assay with HASMC, 2.77 µM; with HUVEC [7] it was 0.877 µM; in the assay on A-375 [8], 3.72 µM; with HCT-116 it was 8.58 µM; in the assay with HeLa, greater than 10 µM. Further, the IC50 in the assay with HUVEC [9] was 0.059 µM; in [14], greater than 10 µM; in [15], greater than 10 µM. Moreover, the MDS is reported as 22.4 with A-375 [12] and 28.9 in the assay on A-375 [13].
